Experimental data as given in ChEMBL document CHEMBL1131070, “Synthesis and antiallergic activity of dimethyl-2-(phenylcarbamoyl)ethylsulfonium p-toluenesulfonate derivatives” (J Med Chem, 1998).

Assays:
[1] = test system: Rattus norvegicus; test: Inhibition of the homologous passive cutaneous anaphylaxis (PCA) in rat, administered at a dose of 50 mg/kg intraperitoneally; assay type: functional; conditions: ip, route intraperitoneal
Outline: (§1)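 Rat anti-DNP-As serum (raised with DNP-coupled ascaris plus killed Bordetella pertussis; titer about 1:256 by 48-h PCA) diluted 20-fold in 0.9% saline, given intradermally as 0.1 mL at three shaved-back sites of normal rats, with saline on the other side. After 48 h, 1.0 mL of 0.25% Evans blue containing 2.0 mg of antigen given iv. Read-out is % inhibition ± SD.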

[2] = test system: Rattus norvegicus; test: Inhibition of homologous Passive Cutaneous Anaphylaxis in rat, following 20 mg/kg i.p. administration.; assay type: functional; conditions: po, in the assay text read “p.o.” for “i.p.”; outline: as §1
[3] = Lethal dose (LD50) determined in male ddY mice; assay type: toxicity; conditions: mouse, in vivo
Outline: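 Acute toxicity by the up-down method, five animals per determination, with LD50 reported in mg/kg.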

[4] = test system: Rattus norvegicus; test: Inhibitory activity against the homologous Passive Cutaneous Anaphylaxis (PCA) in rat, administered at a dose of 50 mg/kg perorally; assay type: functional; conditions: route oral; outline: as §1
[5] = test system: Rattus norvegicus; test: Inhibitory activity against the homologous Passive Cutaneous Anaphylaxis (PCA) in rat, administered at a dose of 20 mg/kg perorally; assay type: functional; conditions: route oral; outline: as §1
[6] = test system: Rattus norvegicus; test: Inhibitory activity against the homologous Passive Cutaneous Anaphylaxis (PCA) in rat, administered at a dose of 100 mg/kg intraperitoneally; assay type: functional; conditions: ip, route intraperitoneal; outline: as §1

In the case of `C[S+](C)CCC(=O)Nc1ccc(CC(=O)O)cc1`, the inhibition in vivo at 50 mg/kg [1] is reported as 25.5% and the inhibition in vivo at 20 mg/kg [2] is reported as 14.9%.
Work on `C[S+](C)CCC(=O)Nc1ccc(OCC(O)CO)cc1.Cc1ccc(S(=O)(=O)[O-])cc1` (centres undefined) yielded an inhibition in vivo at 50 mg/kg [1] of 34.9%, an LD50 [3] of 1040 mg/kg and an inhibition in vivo at 20 mg/kg [2] of 38.7%. It also gave an inhibition in vivo at 50 mg/kg [4] of 18.6% and an inhibition in vivo at 20 mg/kg [5] of 1.4%.
`COc1ccc(NC(=O)CC[S+](C)C)cc1` showed an inhibition in vivo at 50 mg/kg [1] of 17.4% and an inhibition in vivo at 20 mg/kg [2] of -4.4%.
Compound `C[S+](C)CCC(=O)Nc1ccc(OCC(O)COC2CCCCC2)cc1` (centres undefined) has an inhibition in vivo at 50 mg/kg [1] of -7.4% and an inhibition in vivo at 20 mg/kg [2] of 10.2%.
Compound `C[S+](C)CCC(=O)Nc1ccc(F)cc1` has an inhibition in vivo at 50 mg/kg [1] of 1.2% and an inhibition in vivo at 20 mg/kg [2] of 4%.
`CCCOCC(O)COc1ccc(NC(=O)CC[S+](C)C)cc1` (centres undefined) showed an inhibition in vivo at 50 mg/kg [1] of 13.8% and an inhibition in vivo at 20 mg/kg [2] of 16.3%.
Compound `C[S+](C)CCC(N)=O` has an inhibition in vivo at 50 mg/kg [1] of 2.4% and an inhibition in vivo at 100 mg/kg [6] of 13.7%.
Work on `C[S+](C)CCC(=O)Nc1ccc(O)cc1` yielded an inhibition in vivo at 50 mg/kg [1] of 9.7% and an inhibition in vivo at 20 mg/kg [2] of 21.9%.
Compound `CCOCC(COc1ccccc1NC(=O)CC[S+](C)C)OC(C)=O` (centres undefined) has an inhibition in vivo at 50 mg/kg [1] of 20% and an inhibition in vivo at 20 mg/kg [2] of -2%.
For `COCC(COc1ccc(NC(=O)CC[S+](C)C)cc1)OC` (centres undefined), the inhibition in vivo at 50 mg/kg [1] was 10.5% and the inhibition in vivo at 20 mg/kg [2] was 17.9%.
In the case of `CC(O)COc1ccc(NC(=O)CC[S+](C)C)cc1.Cc1ccc(S(=O)(=O)[O-])cc1` (centres undefined), the LD50 [3] is reported as 495 mg/kg.
For `CC(=O)c1ccc(NC(=O)CC[S+](C)C)cc1`, the inhibition in vivo at 50 mg/kg [1] was 25.1% and the inhibition in vivo at 20 mg/kg [2] was 9%.
Work on `CCCCOCC(O)COc1ccc(NC(=O)CC[S+](C)C)cc1` (centres undefined) yielded an inhibition in vivo at 50 mg/kg [1] of 4.4% and an inhibition in vivo at 20 mg/kg [2] of 7.9%.
For `C[S+](C)CCC(=O)Nc1ccc(OCC(O)COc2ccccc2)cc1` (centres undefined), the inhibition in vivo at 50 mg/kg [1] was 4.6% and the inhibition in vivo at 20 mg/kg [2] was 14.4%.
Compound `C[S+](C)CCC(=O)Nc1ccc(Cl)cc1` has an inhibition in vivo at 50 mg/kg [1] of 0.3% and an inhibition in vivo at 20 mg/kg [2] of -0.2%.
Compound `CCCOc1ccc(NC(=O)CC[S+](C)C)cc1.Cc1ccc(S(=O)(=O)[O-])cc1` has an inhibition in vivo at 50 mg/kg [1] of 29.8%, an LD50 [3] of 97 mg/kg and an inhibition in vivo at 20 mg/kg [2] of 13.8%.
`C[S+](C)CCC(=O)Nc1ccc(OCCCO)cc1.Cc1ccc(S(=O)(=O)[O-])cc1` gave an LD50 [3] of 324 mg/kg.
`CCOCC(O)COc1ccc(NC(=O)CC[S+](C)C)cc1` (centres undefined) [SUPLATAST TOSILATE] gave an inhibition in vivo at 50 mg/kg [1] of 35.5% and an inhibition in vivo at 20 mg/kg [2] of 28.9%.
`Cc1ccc(NC(=O)CC[S+](C)C)cc1` gave an inhibition in vivo at 50 mg/kg [1] of 22% and an inhibition in vivo at 20 mg/kg [2] of 18.9%.
`CCOCC(COc1ccc(NC(=O)CC[S+](C)C)cc1)OCC` (centres undefined) showed an inhibition in vivo at 50 mg/kg [1] of 5.1% and an inhibition in vivo at 20 mg/kg [2] of 0.1%.
Work on `C[S+](C)CCC(=O)Nc1ccccc1` yielded an inhibition in vivo at 50 mg/kg [1] of -8.3% and an inhibition in vivo at 100 mg/kg [6] of 27.1%.
With `C[S+](C)CCC(=O)NC1CCCCC1` the inhibition in vivo at 50 mg/kg [1] was 9% and the inhibition in vivo at 100 mg/kg [6] was 17%.
`C[S+](C)CCC(=O)Nc1ccc(C(F)(F)F)cc1` gave an inhibition in vivo at 50 mg/kg [1] of -10.3% and an inhibition in vivo at 20 mg/kg [2] of -7.8%.
`COCC(O)COc1ccc(NC(=O)CC[S+](C)C)cc1` (centres undefined) gave an inhibition in vivo at 50 mg/kg [1] of 24.8% and an inhibition in vivo at 20 mg/kg [2] of 17.7%.
With `CCOCC(COc1ccc(NC(=O)CC[S+](C)C)cc1)OC(C)=O` (centres undefined) the inhibition in vivo at 50 mg/kg [1] was 30.2% and the inhibition in vivo at 20 mg/kg [2] was 35.1%.
Work on `CCOCC(COc1cccc(NC(=O)CC[S+](C)C)c1)OC(C)=O` (centres undefined) yielded an inhibition in vivo at 50 mg/kg [1] of 17.7% and an inhibition in vivo at 20 mg/kg [2] of 18.2%.
